This note sets out measurements from ChEMBL document CHEMBL1141578, “Structure-based optimization of cephalothin-analogue boronic acids as beta-lactamase inhibitors” (Bioorg Med Chem, 2008).

A short description of assay [1]: Inhibition of AmpC beta lactamase.
Assay [2] is described as follows: Inhibition of beta lactamase TEM1.
A short description of assay [3]: Inhibition of AmpC beta lactamase N289A mutant. In short, it runs like this: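 Rates were taken at steady state after the lag phase. Ki came from progress curves with and without inhibitor (Waley method), averaged over five inhibitor concentrations giving ≥50% inhibition, each in triplicate.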
The nature of assay [4]: Inhibition of beta lactamase TEM30.

One may read the Ki as the equilibrium dissociation constant of an inhibitor or competing ligand from its target. Low readings indicate higher affinity, high ones lower affinity. Turning to `CC(=O)OCC1=C(C(=O)O)N2C(=O)[C@@H](NC(=O)Cc3cccs3)[C@H]2SC1` [CEPHALOTHIN], in assay [1], the Ki stood at 0.32 µM. This counts as sub-micromolar. In turn, `CB(O)O` [METHANE BORONIC ACID] gave a Ki in assay [1] of 1000 µM. Consider `O=C(O)/C=C/c1cccc([C@H](NC(=O)Cc2cccs2)B(O)O)c1`, for which the Ki in assay [2] was 0.106 µM; in assay [3], 0.0028 µM; in assay [4], 3.8 µM.

Take `O=C(Cc1cccs1)NCB(O)O`: the affinity in assay [1] corresponds to a Ki of 0.32 µM. This lies in the sub-micromolar range. As to `O=C(Cc1cccs1)N[C@H](B(O)O)c1cccc(C(=O)O)c1`, the Ki came out at 0.064 µM in assay [2], 0.017 µM in assay [3], 7.8 µM in assay [4] and 0.001 µM in assay [1]. `CC(=O)NCB(O)O` [ACETAMIDOMETHYLBORONIC ACID] yielded a Ki in assay [1] of 18.5 µM. Consider `O=C(Cc1cccs1)N[C@H](B(O)O)c1ccccc1`, for which the Ki in assay [1] was found to be 0.035 µM.
